Source: PubChem BioAssay
In the library only some 2.3% were active in any assay of this set; here they are far more common.
CSN deneddyl inh – inhibitors of human CSN-mediated cullin deneddylation; Q92905; Purified CSN, SCF-Nedd8-OG deneddylation, fluorescence polarization; inhibition, % at 12.5 µM; hit rate 0.38% among 360,000; AID 651999;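 active = pattern-corrected inhibition above about 35%, with an unprinted fluorescence ratio check between 0.5 and 1.5, limit read from the data, passing the limit was not always enough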
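Material: purified human Csn5 enzyme expressed in HEK293T cells / Medium: Tris buffer pH 7.5, NaCl, DTT, Tween-20, trehalose, ovalbumin / Compound dosing: 12.5 µM single point / Schedule: 90 min incubation of compound, enzyme and substrate at room temperature / Signal: fluorescence polarization of the substrate / Control set: no-enzyme wells high, enzyme-with-substrate wells low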
Myeloid diff MLP – myeloid differentiation induction; AID 624256; ER-HoxA9 myeloid progenitors, lysozyme-GFP differentiation, flow cytometry; hit rate 1% among 360,000; calls only at 10 µM;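 active = normalized GFP-positive differentiation at or above the plate's own cutoff, the solvent-only control mean plus 3 SD; inconclusive = no clear call, values can overlap the other calls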;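 also: cells exposed to compound for four days before flow analysis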
TPT1 inh – blocks Candida albicans tRNA 2'-phosphotransferase | recombinant caTPT1, FP RNA substrate dephosphorylation | inhibition, % at 5 µM | hit rate 0.81% among 300,000;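 active = inhibition above the mean of all tested compounds plus 3 SD, set per screening campaign, cut at about 24% in these data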
HNF4A DNA FP – change in binding of human HNF4 alpha to DNA; P41235; HNF4a-FITC DNA binding, fluorescence polarization, 1 h; activity change, % at 10 µM; hit rate 0.3% among 360,000; AID 1224865; in the data active = activity change above about 30%, passing the limit was not always enough
Target sequence (P41235 whole entry, looked up): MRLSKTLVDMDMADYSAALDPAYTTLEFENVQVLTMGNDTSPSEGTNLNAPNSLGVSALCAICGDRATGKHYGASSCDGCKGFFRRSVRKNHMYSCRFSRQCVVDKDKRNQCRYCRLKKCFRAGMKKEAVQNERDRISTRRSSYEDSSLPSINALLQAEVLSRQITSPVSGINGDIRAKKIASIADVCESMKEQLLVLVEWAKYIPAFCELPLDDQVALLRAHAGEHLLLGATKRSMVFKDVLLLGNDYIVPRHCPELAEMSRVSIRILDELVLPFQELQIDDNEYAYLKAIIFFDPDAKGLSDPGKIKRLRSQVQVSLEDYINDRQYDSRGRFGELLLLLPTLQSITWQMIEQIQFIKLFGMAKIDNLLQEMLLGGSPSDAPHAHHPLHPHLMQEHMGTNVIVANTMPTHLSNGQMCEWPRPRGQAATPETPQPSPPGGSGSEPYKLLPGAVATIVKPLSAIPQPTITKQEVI
Rpn11 inh – inhibitors of human proteasome Rpn11; inhibition, % at 20 µM; human 26S proteasome, Ub4-pepOG fluorescence polarization; 20S core pre-blocked with epoxomicin; hit rate 0.59% among 360,000;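 active = inhibition at 20 µM, scaled to each plate's controls, above about 33%, limit read from the data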
Target sequence (O00487 whole entry, looked up): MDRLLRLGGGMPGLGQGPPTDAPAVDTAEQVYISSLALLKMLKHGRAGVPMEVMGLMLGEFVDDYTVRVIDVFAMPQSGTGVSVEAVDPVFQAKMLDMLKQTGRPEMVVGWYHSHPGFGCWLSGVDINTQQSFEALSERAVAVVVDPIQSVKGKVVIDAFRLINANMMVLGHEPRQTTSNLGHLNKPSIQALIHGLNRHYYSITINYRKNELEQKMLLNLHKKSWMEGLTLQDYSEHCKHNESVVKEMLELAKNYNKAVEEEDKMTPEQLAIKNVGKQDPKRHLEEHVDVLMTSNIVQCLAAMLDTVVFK
TPT1 inh confirm – TPT1 (C. albicans) inhibition, confirmation; shares compounds with TPT1 inh; recombinant caTPT1, fluorescence polarization, RNase T1 coupled; inhibition, % at 5 µM; hit rate 74% among 2,400;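 active = inhibition above the primary screen limit, the mean inhibition of all tested compounds plus 3 SD, cut at about 25% in these data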
RNase T1 counter – RNase T1 inhibition in TPT1 counter-screen; shares compounds with TPT1 inh; RNase T1 cleavage, fluorescence polarization, 1536-well; inhibition, % at 5 µM; hit rate 83% among 2,400;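 active = inhibition above the solvent-only control well mean plus 3 SD, limit set per screening run, cut at about 23% in these data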;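 also: inhibitors block cleavage so intact labeled substrate keeps polarization high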
Rpn11 confirm – Rpn11 inhibition confirmation, single concentration; inhibition, % at 20 µM; hit rate 29% among 1,900; shares compounds with Rpn11 inh; purified human 26S proteasome, Ub4-pepOG fluorescence polarization; proteasome pretreated with epoxomicin; AID 602318
MMP-2 counter-1 – counter-screen for RPN11 inhibitors: inhibition of human MMP-2; hit rate 4% among 1,900; recombinant MMP-2, FRET peptide cleavage fluorescence; AID 602330; shares compounds with Rpn11 inh; inhibition, % at 20 µM;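 also: human MMP-2 activated beforehand with APMA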
Thrombin inh – counter-screen for RPN11 inhibitors: inhibition of bovine thrombin. shares compounds with Rpn11 inh. bovine thrombin cleavage of Ub4-pepOG, fluorescence polarization. inhibition, % at 20 µM. hit rate 13% among 1,900;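 active = mean inhibition at least 40% at 20 µM, or signal 3 deviations below plate average, so some actives read negative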
Myeloid diff – myeloid differentiation induction; shares compounds with Myeloid diff MLP; ER-HoxA9 myeloid progenitors, GFP/Mac1 double-positive flow; calls only; hit rate 2% among 2,300; AID 651706;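 active = share of green or green-and-red cells above 9 and 9% in run 1 or 4 and 3% in run 2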
GFP autofluor – compound fluorescence in myeloid differentiation counter-screen | shares compounds with Myeloid diff MLP | ER-HoxA9 myeloid progenitors, no estrogen, GFP autofluorescence flow cytometry; vehicle wells 0%, positive control 100% | fluorescence response, % (concentration not given with the values) | hit rate 7.4% among 2,300 | AID 651707;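 active = over 5% cells positive for green fluorescent reporter, or over 2% positive for both it and APC stain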
CSN deneddyl val – Csn5 (human) deneddylation inhibition, single-concentration validation. shares compounds with CSN deneddyl inh. Csn5 deneddylation of SCF-Nedd8OG, fluorescence polarization, 90 min. inhibition, % at 16.6 µM. hit rate 62% among 540. AID 720654; in the data active = inhibition above about 50%
MMP-2 counter-2 – MMP-2 (human) inhibition, counter-screen for CSN hits; shares compounds with CSN deneddyl inh; recombinant MMP-2, FRET substrate fluorescence, 60 min; inhibition, % at 16.6 µM; hit rate 33% among 540; AID 720655;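 active = corrected plate-normalized z-score of 5 or more, or -5 or less, or inhibition of 15% or more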
Thrombin counter – counter-screen for CSN deneddylation inhibitors: bovine thrombin inhibition; hit rate 49% among 540; shares compounds with CSN deneddyl inh; bovine thrombin cleavage of Ub4-pepOG, fluorescence polarization; inhibition, % at 16.6 µM;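 active = inhibition at or above a set limit, with a fluorescence interference ratio between 0.5 and a set maximum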
Large screens that a line does not name were inactive (follow-up assays come after a bar, where shown). Rule as the data show it, unless noted: active = inhibition above about 40%; inactive = the rest.

C=CCC[C@H](CCCCC)OC(=O)/C=C/[C@@H](O)[C@H](O)C[C@H](O)CC=C	none (no result: TPT1 inh, Rpn11 inh)
Cc1ccc2c(nc3s/c(=C\c4ccc(-c5ccccc5C(=O)O)o4)c(=O)n32)c1C	CSN deneddyl inh 102.2, TPT1 inh 116.0 (not shown: Rpn11 inh) | TPT1 inh confirm 137.8 | RNase T1 counter 130.4 | Myeloid diff inactive | GFP autofluor 12.7 | CSN deneddyl val inactive | MMP-2 counter-2 inactive | Thrombin counter inactive
Cc1cc2oc3ccc(NCCCn4ccnc4)cc3c(=O)c2cc1C	CSN deneddyl inh 48.1, TPT1 inh 55.2, HNF4A DNA FP 73.2 (not shown: Rpn11 inh) | TPT1 inh confirm 64.0 | RNase T1 counter 73.4 | CSN deneddyl val 137.0 | MMP-2 counter-2 60.8 | Thrombin counter 30.0
COC(=O)Nc1ccc(SCC(=O)c2cccc([N+](=O)[O-])c2)cc1	none
CN(C)S(=O)(=O)c1cccc(NC(=O)COC(=O)CCc2nc3ccccc3s2)c1	none | Myeloid diff inactive | GFP autofluor inactive
O=C(CN1C(=O)c2ccccc2C1=O)C(O)CN1C(=O)c2ccccc2C1=O (stereo not drawn)	none (no result: TPT1 inh)
O=C(O)CC(C(=O)O)N1C(=O)/C(=C/c2ccc(-c3nc4ccccc4s3)o2)SC1=S (stereo not drawn)	CSN deneddyl inh 47.3, TPT1 inh 90.6, Rpn11 inh 71.4 | TPT1 inh confirm 109.0 | RNase T1 counter 114.1 | CSN deneddyl val 81.8 | MMP-2 counter-2 inactive | Thrombin counter 83.3
CN1/C(=C\C(=O)c2cccc(S(=O)(=O)N3CCCCC3)c2)C(C)(C)c2ccccc21	none
COc1ccc(/C=C/CN2CCC(C(=O)NC(c3ccc(F)cc3)c3ccc4ccccc4n3)CC2)cc1 (stereo not drawn)	none (no result: TPT1 inh)
COc1ccc(-c2ccc([C@H]3[C@@H]4C=CCC[C@@]4(C)C(=O)N3Cc3ccccc3)c(F)c2)cc1	none | Myeloid diff inactive | GFP autofluor inactive
N#C/C(=C\c1ccc(N2CCCCC2)o1)C(N)=O	CSN deneddyl inh 106.5, TPT1 inh active (not shown: Rpn11 inh) | TPT1 inh confirm 170.7 | RNase T1 counter 163.5 | CSN deneddyl val 198.0 | MMP-2 counter-2 inactive | Thrombin counter inactive
O=C(NCCc1ccc(Cl)cc1)C1CCCN1C(=O)Nc1ccc(F)cc1 (stereo not drawn)	none
C=CCSc1nc2sc3c(c2c(=O)n1-c1ccccc1)CCN(C)C3	none
CCN1CCc2c(sc(NC(=O)c3cc4ccccc4cc3OC)c2C(N)=O)C1	CSN deneddyl inh 37.9, Myeloid diff MLP inconclusive, TPT1 inh 46.1, HNF4A DNA FP 36.7, Rpn11 inh 72.1 | TPT1 inh confirm 39.8 | RNase T1 counter 45.6 | Rpn11 confirm 75.1 | MMP-2 counter-1 inactive | Thrombin inh inactive | CSN deneddyl val 56.2 | MMP-2 counter-2 inactive | Thrombin counter inactive
Cn1cccc1/C=C1\SC(=S)N(NC(=O)c2ccccc2O)C1=O	CSN deneddyl inh 55.1, TPT1 inh 78.6, HNF4A DNA FP 101.4 (not shown: Rpn11 inh) | TPT1 inh confirm 86.7 | RNase T1 counter 101.1 | CSN deneddyl val 94.9 | MMP-2 counter-2 inactive | Thrombin counter 47.5
CCOc1ccccc1C1NC(=O)CCC1[N+](=O)[O-] (stereo not drawn)	none
CN(/N=C/c1ccc(-c2ccc([N+](=O)[O-])cc2)o1)c1ccccc1	CSN deneddyl inh 50.1, TPT1 inh 72.5, HNF4A DNA FP 47.8 (not shown: Rpn11 inh) | TPT1 inh confirm 73.8 | RNase T1 counter 81.5 | CSN deneddyl val 92.3 | MMP-2 counter-2 inactive | Thrombin counter 24.7
COc1ccccc1OCCCCCc1c(C)n[nH]c1C	none
COc1cc(/C=C2\SC(=S)N(NC(=O)c3ccc(O)c(OC)c3)C2=O)ccc1O	CSN deneddyl inh 64.0, TPT1 inh 34.5, HNF4A DNA FP 58.6 (not shown: Rpn11 inh) | TPT1 inh confirm 44.2 | RNase T1 counter 58.3 | Myeloid diff inactive | GFP autofluor 27.8 | CSN deneddyl val 89.6 | MMP-2 counter-2 inactive | Thrombin counter 80.4
COC(=O)CC1OCC=C2CN3CCC45C6=CC(=O)C(=O)C([N+](=O)[O-])=C6NC4C1C2CC35 (stereo not drawn)	none (no result: TPT1 inh)
COc1cc(/C=C2\SC(=S)N(NS(=O)(=O)c3ccc(C)cc3)C2=O)ccc1O	CSN deneddyl inh 41.1, TPT1 inh 29.9, Rpn11 inh 99.1 | TPT1 inh confirm 36.0 | RNase T1 counter 47.8 | Rpn11 confirm 82.8 | MMP-2 counter-1 inactive | Thrombin inh 90.1 | CSN deneddyl val 63.0 | MMP-2 counter-2 15.2 | Thrombin counter 67.6
CCOc1cc(/C=C2\SC(=S)N(NC(=O)c3cccnc3)C2=O)ccc1O	CSN deneddyl inh 36.0, TPT1 inh 50.1, HNF4A DNA FP 48.6, Rpn11 inh 78.3 | TPT1 inh confirm 38.6 | RNase T1 counter 54.0 | Rpn11 confirm 83.3 | MMP-2 counter-1 inactive | Thrombin inh 62.0 | CSN deneddyl val 58.4 | MMP-2 counter-2 inactive | Thrombin counter 35.6
CC(C)C[C@H]1CN(CCCC[C@@H]2CNC(=O)C(=O)N2CC2CCCCC2)C(=O)C(=O)N1CC1CCCCC1	none (no result: TPT1 inh, Rpn11 inh)
CC(C)N1CCc2c(sc(NC(=O)c3ccc4ccccc4c3)c2C(N)=O)C1	CSN deneddyl inh 56.9, Myeloid diff MLP inconclusive, TPT1 inh 96.2, HNF4A DNA FP 63.5 (not shown: Rpn11 inh) | TPT1 inh confirm 89.6 | RNase T1 counter 96.3 | CSN deneddyl val active | MMP-2 counter-2 inactive | Thrombin counter 47.9
COc1ccc(Cl)cc1C(=O)Nc1cccc(-c2ccc3nncn3n2)c1	CSN deneddyl inh 136.9, TPT1 inh 38.4, HNF4A DNA FP 54.8, Rpn11 inh active | TPT1 inh confirm 54.9 | RNase T1 counter 28.4 | Rpn11 confirm 75.6 | MMP-2 counter-1 inactive | Thrombin inh inactive | CSN deneddyl val inactive | MMP-2 counter-2 18.3 | Thrombin counter 22.4
